The source made the active and inactive calls. The calls are words filed in the database; no cut-off is given here.
What was measured:
[1] = target: Tyrosine-protein kinase SYK (Homo sapiens) (UniProt P43405); assay: Inhibition of recombinant human N-terminal His6-tagged SYK (1 to 635 residues) expressed in baculovirus infected Sf21 cells assessed as remaining activity at 1 uM using Poly (Glu,Tyr) as substrate incubated for 30 mins in presence of [gamma-33P]ATP by filter binding assay relative to control
[2] = target: Sphingosine kinase 1 (Homo sapiens) (UniProt Q9NYA1); assay: Inhibition of SPHK1 (unknown origin) assessed as remaining activity at 1 uM using sphingosine as substrate incubated for 30 mins in presence of ATP relative to control
Procedure, shortened: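 SPHK1 assayed with 10 μM sphingosine, 10 μM ATP in 50 mM Tris/HCl pH 7.5, 150 mM NaCl, 5 mM MgCl2, 1 mM EGTA, 1 mM DTT, 30 min at room temperature. ATP remaining read by Kinase-Glo Plus luminescence after 10 min. Activity as % of control, triplicate.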

mTORC1 (Homo sapiens) = mTORC1 (Homo sapiens) (UniProt P42345+Q8N122+Q9BVC4); conditions: HEK293, dose 30.0 nM, time 30.0 min
[3] = target: Serine/threonine-protein kinase pim-3 (Homo sapiens) (UniProt Q86V86); assay: Inhibition of recombinant human N-terminal His6-tagged PIM3 (2 to 326 residues) expressed in baculovirus infected Sf21 cells assessed as remaining activity at 10 uM using RSRHSSYPAGT as substrate incubated for 30 mins in presence of [gamma-33P]ATP by filter binding method relative to control
[4] = target: Calcium/calmodulin-dependent protein kinase type 1 (Homo sapiens) (UniProt Q14012); assay: Inhibition of recombinant human N-terminal GST-tagged CAMK1alpha (2 to 369 residues) expressed in Escherichia coli assessed as remaining activity at 10 uM using YLRRRLSDSNF as substrate incubated for 30 mins in presence of [gamma-33P]ATP by filter binding method relative to control
Procedure, shortened: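 Run robotically for 30 min at 21 °C under linear conditions. Compound at 1 or 10 µM. Percentage activity remaining versus control without compound, triplicate mean ± S.D.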

[5] = target: Mitogen-activated protein kinase 13 (Homo sapiens) (UniProt O15264); assay: Inhibition of recombinant human GST-tagged P38delta (1 to 365 residues) expressed in Escherichia coli assessed as remaining activity at 1 uM using MBP as substrate incubated for 30 mins in presence of [gamma-33P]ATP by filter binding method relative to control
Procedure, shortened: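 Kinase panel run robotically at 21 °C for 30 min, linear in time and enzyme. […] Compound tested at 1 or 10 µM. Activity given as percentage of incubations without compound, mean of triplicates ± S.D.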

[6] = target: Casein kinase I isoform delta (Homo sapiens) (UniProt P48730); assay: Inhibition of recombinant human N-terminal GST-tagged CK1delta (1 to 415 residues) expressed in Escherichia coli assessed as remaining activity at 1 uM using RRKDLHDDEEDEAMSITA as substrate incubated for 30 mins in presence of [gamma-33P]ATP by filter binding method relative to control
Procedure, shortened: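 Robotic radiometric panel assay, 30 min at room temperature (21 °C), with 10 mM magnesium acetate. […] Compound at 1 or 10 µM. Residual activity expressed relative to compound-free control; triplicate average ± S.D.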

mTORC2 (Homo sapiens) = mTORC2 (Homo sapiens) (UniProt P42345+Q6R327+Q9BVC4+Q9BPZ7); conditions: HEK293, dose 30-1000 nM, time 30.0 min
[7] = target: Serine/threonine-protein kinase 26 (Homo sapiens) (UniProt Q9P289); assay: Inhibition of recombinant human N-terminal His6-tagged MST4 (1 to 416 residues) expressed in baculovirus infected Sf21 cells assessed as remaining activity at 10 uM using MBP as substrate incubated for 30 mins in presence of [gamma-33P]ATP by filter binding method relative to control
[8] = target: Ephrin type-B receptor 3 (Homo sapiens) (UniProt P54753); assay: Inhibition of recombinant human N-terminal His6-tagged EPHB3 (561 to 998 residues) expressed in Escherichia coli assessed as remaining activity at 1 uM using Poly(Glu, Tyr) as substrate incubated for 30 mins in presence of [gamma-33P]ATP by filter binding method relative to control
Procedure, shortened: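 Panel assays were run for 30 min at 21 °C, within the linear range for time and enzyme. […] Results are percent activity remaining relative to compound-free control, averaged from triplicate ± S.D.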

[9] = target: Mitogen-activated protein kinase; ERK1/ERK2 (Homo sapiens) (UniProt P27361+P28482); assay: Inhibition of ERK1/2 in serum starved/PMA-stimulated HEK293 cells assessed as reduction in ERK1/2 phosphorylation at T202/Y204 residues at 1 uM incubated for 30 mins by immunoblot analysis; format: cell-based
[10] = target: Mitogen-activated protein kinase 12 (Homo sapiens) (UniProt P53778); assay: Inhibition of recombinant human N-terminal GST-tagged P38gamma (1 to 367 residues) expressed in Escherichia coli assessed as remaining activity at 1 uM using MBP as substrate incubated for 30 mins in presence of [gamma-33P]ATP by filter binding method relative to control
Procedure, shortened: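 Radiometric kinase panel run robotically at room temperature (21 °C) for 30 min, linear in time and enzyme. […] Activity is expressed as percent of control without compound, from triplicate determinations ± S.D.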

[11] = target: Tyrosine-protein kinase Lck (Homo sapiens) (UniProt P06239); assay: Inhibition of recombinant human N-terminal His6-tagged LCK (2 to 509 residues) expressed in baculovirus infected Sf21 cells assessed as remaining activity at 1 uM using KVEKIGEGTYGVVYK as substrate incubated for 30 mins in presence of [gamma-33P]ATP by filter binding method relative to control
Procedure, shortened: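 Assays ran 30 min at 21 °C, robotically and in the linear range. Remaining activity is given relative to incubations lacking compound, as the average of triplicate determinations ± S.D.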

[12] = system: Ribosomal protein S6 kinase beta-1 (Homo sapiens), P23443 [T412E]; assay: Inhibition of recombinant human His6-tagged S6K1 T412E mutant (1 to 421 residues) expressed in baculovirus infected Sf21 cells assessed as remaining activity at 10 uM using KKRNRTLTV as substrate incubated for 30 mins in presence of [gamma-33P]ATP by filter binding method relative to control
Procedure, shortened: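 Incubations ran robotically for 30 min at room temperature (21 °C) under linear conditions. Results are percent activity remaining versus controls without compound, as the mean of triplicates ± S.D.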

[13] = target: Sphingosine kinase 2 (Homo sapiens) (UniProt Q9NRA0); assay: Inhibition of SPHK2 (unknown origin) assessed as remaining activity at 10 uM using sphingosine as substrate incubated for 30 mins in presence of ATP relative to control
Procedure, shortened: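 SPHK2 reaction: 10 μM sphingosine, 1 μM ATP, 50 mM Tris/HCl pH 7.5, 200 mM KCl, 5 mM MgCl2, 1 mM EGTA, 1 mM DTT, 30 min at room temperature. Kinase-Glo Plus luminescence read-out. Percentage of control activity, triplicate.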

Sequence of Mitogen-activated protein kinase 13 (Homo sapiens) (O15264 whole entry, the tested form may be a part): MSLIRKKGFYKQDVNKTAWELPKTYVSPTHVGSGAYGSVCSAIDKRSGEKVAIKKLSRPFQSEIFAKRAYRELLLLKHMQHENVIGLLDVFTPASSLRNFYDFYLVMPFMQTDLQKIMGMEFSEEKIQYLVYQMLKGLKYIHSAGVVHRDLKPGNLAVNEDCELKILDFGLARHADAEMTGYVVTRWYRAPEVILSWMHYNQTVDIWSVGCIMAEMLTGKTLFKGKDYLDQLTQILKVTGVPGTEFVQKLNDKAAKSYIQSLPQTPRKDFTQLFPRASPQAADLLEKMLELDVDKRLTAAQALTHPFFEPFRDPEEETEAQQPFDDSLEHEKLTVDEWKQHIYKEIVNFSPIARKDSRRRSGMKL
Sequence of Serine/threonine-protein kinase 26 (Homo sapiens) (Q9P289 2-416 limits assumed): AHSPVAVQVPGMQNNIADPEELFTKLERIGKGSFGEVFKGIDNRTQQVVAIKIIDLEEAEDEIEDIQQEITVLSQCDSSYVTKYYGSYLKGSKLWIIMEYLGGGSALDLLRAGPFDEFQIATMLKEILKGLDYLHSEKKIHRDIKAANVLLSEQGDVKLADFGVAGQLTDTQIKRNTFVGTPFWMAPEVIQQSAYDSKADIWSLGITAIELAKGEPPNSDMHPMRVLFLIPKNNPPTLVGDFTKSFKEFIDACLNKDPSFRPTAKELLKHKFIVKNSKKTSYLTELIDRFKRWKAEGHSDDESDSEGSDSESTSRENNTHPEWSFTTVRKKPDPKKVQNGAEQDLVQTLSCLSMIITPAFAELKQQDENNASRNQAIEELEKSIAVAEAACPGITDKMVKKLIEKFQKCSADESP
Sequence of Sphingosine kinase 2 (Homo sapiens) (Q9NRA0 whole entry): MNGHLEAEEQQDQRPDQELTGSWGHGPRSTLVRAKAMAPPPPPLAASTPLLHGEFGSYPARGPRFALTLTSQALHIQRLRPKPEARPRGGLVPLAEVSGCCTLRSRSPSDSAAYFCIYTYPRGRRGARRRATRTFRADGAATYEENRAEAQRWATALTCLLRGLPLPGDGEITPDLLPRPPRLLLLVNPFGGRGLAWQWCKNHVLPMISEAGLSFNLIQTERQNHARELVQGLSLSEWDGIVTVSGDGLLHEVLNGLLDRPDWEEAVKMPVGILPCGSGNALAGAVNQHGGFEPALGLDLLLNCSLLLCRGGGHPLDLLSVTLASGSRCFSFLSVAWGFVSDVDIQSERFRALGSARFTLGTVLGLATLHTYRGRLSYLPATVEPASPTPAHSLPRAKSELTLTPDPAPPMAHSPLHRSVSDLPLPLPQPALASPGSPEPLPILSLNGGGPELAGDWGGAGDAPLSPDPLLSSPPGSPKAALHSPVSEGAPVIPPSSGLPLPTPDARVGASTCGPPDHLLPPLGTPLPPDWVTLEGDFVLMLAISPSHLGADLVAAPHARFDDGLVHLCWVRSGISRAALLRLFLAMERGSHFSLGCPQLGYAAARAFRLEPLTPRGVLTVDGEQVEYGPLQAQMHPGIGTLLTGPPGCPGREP
Sequence of Ribosomal protein S6 kinase beta-1 (Homo sapiens), P23443 [T412E] (P23443 whole entry T412E, looked up, the tested form may be a part): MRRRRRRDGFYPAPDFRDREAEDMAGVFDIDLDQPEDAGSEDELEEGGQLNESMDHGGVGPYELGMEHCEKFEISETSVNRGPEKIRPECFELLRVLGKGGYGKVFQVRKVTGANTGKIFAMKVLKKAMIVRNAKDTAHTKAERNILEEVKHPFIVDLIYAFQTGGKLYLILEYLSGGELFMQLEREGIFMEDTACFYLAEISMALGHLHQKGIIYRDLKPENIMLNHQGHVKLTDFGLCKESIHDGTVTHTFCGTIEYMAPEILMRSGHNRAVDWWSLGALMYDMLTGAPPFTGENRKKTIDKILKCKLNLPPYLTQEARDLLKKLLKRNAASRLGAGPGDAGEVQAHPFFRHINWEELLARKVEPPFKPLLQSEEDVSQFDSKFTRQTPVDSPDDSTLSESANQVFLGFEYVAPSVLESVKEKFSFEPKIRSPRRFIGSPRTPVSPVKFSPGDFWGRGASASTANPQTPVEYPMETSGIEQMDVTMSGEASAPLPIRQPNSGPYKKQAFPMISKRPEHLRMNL
Sequence of Calcium/calmodulin-dependent protein kinase type 1 (Homo sapiens) (Q14012 whole entry, looked up, the tested form may be a part): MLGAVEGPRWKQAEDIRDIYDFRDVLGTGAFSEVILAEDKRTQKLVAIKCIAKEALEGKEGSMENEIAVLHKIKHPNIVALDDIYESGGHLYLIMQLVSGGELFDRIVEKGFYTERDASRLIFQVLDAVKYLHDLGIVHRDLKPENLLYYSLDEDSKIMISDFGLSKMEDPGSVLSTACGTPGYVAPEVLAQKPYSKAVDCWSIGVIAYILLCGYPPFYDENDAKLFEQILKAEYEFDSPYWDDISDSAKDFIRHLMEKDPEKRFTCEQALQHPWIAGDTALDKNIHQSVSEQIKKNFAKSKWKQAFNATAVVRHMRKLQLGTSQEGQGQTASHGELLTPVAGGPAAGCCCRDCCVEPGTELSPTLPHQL
Sequence of Mitogen-activated protein kinase 12 (Homo sapiens) (P53778 whole entry, the tested form may be a part): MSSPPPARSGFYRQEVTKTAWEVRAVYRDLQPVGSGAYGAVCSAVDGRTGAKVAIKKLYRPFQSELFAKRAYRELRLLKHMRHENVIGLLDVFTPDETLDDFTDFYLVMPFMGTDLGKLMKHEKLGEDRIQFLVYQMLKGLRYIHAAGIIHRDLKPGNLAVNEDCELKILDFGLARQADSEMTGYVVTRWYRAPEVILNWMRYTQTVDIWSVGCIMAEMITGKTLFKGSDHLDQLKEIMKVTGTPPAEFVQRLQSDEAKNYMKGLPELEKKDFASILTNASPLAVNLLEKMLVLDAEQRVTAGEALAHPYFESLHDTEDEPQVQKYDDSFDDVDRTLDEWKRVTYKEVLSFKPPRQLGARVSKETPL
Sequence of Tyrosine-protein kinase Lck (Homo sapiens) (P06239 2-509 limits assumed): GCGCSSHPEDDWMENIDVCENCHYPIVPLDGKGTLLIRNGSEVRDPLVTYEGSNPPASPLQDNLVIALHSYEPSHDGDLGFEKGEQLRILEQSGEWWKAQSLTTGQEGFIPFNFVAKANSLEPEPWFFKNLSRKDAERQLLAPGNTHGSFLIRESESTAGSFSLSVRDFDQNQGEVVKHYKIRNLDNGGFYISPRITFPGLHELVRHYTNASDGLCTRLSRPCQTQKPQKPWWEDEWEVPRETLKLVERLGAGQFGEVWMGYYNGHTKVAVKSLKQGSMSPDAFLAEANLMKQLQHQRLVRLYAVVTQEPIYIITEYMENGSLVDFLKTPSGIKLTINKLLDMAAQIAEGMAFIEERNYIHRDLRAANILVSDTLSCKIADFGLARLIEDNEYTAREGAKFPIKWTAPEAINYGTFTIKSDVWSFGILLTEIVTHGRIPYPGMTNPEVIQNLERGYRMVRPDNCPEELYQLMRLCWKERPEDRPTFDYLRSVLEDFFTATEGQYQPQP
Sequence of Sphingosine kinase 1 (Homo sapiens) (Q9NYA1 whole entry): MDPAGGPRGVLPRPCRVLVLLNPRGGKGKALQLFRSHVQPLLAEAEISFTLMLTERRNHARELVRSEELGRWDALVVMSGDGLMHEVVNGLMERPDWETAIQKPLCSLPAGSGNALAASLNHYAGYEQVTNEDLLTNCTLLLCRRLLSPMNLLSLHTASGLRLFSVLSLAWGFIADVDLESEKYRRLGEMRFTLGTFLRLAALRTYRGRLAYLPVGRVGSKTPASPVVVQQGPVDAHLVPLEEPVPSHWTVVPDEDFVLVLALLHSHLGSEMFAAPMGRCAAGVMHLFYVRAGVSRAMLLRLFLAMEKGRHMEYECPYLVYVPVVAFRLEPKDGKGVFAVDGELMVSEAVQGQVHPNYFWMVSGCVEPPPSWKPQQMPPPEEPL
Sequence of Casein kinase I isoform delta (Homo sapiens) (P48730 whole entry, looked up, the tested form may be a part, canonical isoform): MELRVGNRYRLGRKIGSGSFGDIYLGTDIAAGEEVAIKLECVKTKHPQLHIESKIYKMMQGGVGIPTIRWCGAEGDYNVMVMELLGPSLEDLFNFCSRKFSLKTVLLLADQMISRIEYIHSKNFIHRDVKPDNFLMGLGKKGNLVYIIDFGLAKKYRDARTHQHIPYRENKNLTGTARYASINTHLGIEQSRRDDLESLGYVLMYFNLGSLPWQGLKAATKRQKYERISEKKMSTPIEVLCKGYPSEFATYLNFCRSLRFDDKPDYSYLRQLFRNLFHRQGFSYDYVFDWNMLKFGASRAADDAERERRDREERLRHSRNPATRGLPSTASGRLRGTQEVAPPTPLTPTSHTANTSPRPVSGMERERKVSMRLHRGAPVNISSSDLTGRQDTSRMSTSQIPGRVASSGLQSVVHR

For COc1ccc(-c2ccc3c(N4CCOCC4)nc(N4C[C@@H](C)O[C@@H](C)C4)nc3n2)cc1CO [Ku-0063794], the Activity [1] was 88%, the Activity [2] was 108% and the inhibition (mTORC1 (Homo sapiens)) was “Active”. It also gave an Activity [3] of 75%, an Activity [4] of 101% and an Activity [5] of 72%. For the same molecule, the Activity [6] was 112%, the inhibition (mTORC2 (Homo sapiens)) was “Dose-Dependent Effect” and the Activity [7] was 86%. The Activity [8] was 100%, the inhibition [9] was “inactive” and the Activity [10] was 89%. For the same molecule, the Activity [11] was 69%, the Activity [12] was 98% and the Activity [13] was 116%.
